hERG protect = compounds protecting human hERG from proarrhythmic drug block. hit rate 0.51% among 310,000. AID 1511. CHO-hERG, FluxOR thallium flux, dofetilide IC70 present. Q12809. activation (rescue from dofetilide block), less the hit threshold, % at 10 µM;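 active means activation above the mean of controls blocked by dofetilide plus 5 SD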;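 further: thallium influx through hERG after potassium depolarization seen as dye fluorescence rise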
Kir21 block = inhibitors of mouse Kir2.1 inward-rectifier potassium channel; B-score at 10 µM; hit rate 0.85% among 310,000; HEK293-Kir2.1, FluxOR thallium flux fluorescence; active compounds read low; AID 1672; P35561;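 active means fluorescence ratio B-score at or below minus 3 SD of library scores, with starting-brightness B-score within 2 SD, cut at about -4.2 in these data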;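 further: channel flux triggered by added potassium and thallium sulfate stimulus; B-score of peak minus minimum fluorescence over baseline after thallium stimulus; more negative B-score means stronger Kir2.1 block with less thallium influx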
KCNQ1 pot = potentiators or activators of human KCNQ1 potassium channel; P51787; CHO-K1 KCNQ1, thallium flux FluxOR fluorescence; active compounds read high; B-score at 10 µM; hit rate 0.35% among 310,000;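 active means fluorescence ratio B-score, a plate-corrected score, at least three library SD, with initial intensity B-score within 5 SD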
Target sequence (P51787 whole entry, looked up): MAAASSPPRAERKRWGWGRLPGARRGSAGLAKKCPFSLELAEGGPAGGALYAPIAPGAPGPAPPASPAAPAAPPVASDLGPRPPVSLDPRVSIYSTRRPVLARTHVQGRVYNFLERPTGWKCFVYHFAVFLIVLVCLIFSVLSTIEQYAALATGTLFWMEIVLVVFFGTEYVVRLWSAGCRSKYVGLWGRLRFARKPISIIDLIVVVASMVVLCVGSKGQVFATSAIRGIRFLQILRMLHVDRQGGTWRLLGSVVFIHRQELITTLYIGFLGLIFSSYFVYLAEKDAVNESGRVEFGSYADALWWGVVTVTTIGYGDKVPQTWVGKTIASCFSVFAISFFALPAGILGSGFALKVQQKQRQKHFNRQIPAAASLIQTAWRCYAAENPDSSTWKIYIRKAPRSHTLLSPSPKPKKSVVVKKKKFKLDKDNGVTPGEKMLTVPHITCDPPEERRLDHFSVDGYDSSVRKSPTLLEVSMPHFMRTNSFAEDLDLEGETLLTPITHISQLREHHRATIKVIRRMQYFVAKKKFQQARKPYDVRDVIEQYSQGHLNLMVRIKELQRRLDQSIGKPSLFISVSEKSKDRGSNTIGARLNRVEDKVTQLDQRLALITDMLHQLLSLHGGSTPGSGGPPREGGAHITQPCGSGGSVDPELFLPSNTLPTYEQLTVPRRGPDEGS
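Doses: Single concentration per compound, DMSO matched to controls | Test system: KCNQ1-transfected CHO-K1 cells | Timing: 90 min dye loading and 20 min compound exposure, both at room temperature | Measured by: Kinetic FluxOR thallium fluorescence, 10-s 1-Hz baseline, 110-s post-stimulus read | Medium: Assay buffer with matched DMSO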
KCNK9 inh = blocks the human KCNK9 two-pore domain potassium channel. AID 488922. hit rate 1.2% among 310,000. HEK293 KCNK9, FluxOR thallium flux fluorescence; active compounds read low. Q9NPC2. B-score at 10 µM;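 active means ratio B-score over 3 SD below the library mean, with starting fluorescence within 5 SD of its mean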;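 further: negative B-score means less thallium flux so channel inhibition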
KCNK3 inh = human KCNK3 channel inhibition, primary screen; O14649; CHO-KCNK3 thallium flux, FluxOR fluorescence; active compounds read low; B-score at 10 µM; hit rate 0.84% among 340,000;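 active means B-score under library mean minus 4 SD, starting fluorescence ratio at most library mean plus 5 SD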;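 further: more negative B-score means stronger inhibition of thallium flux through KCNK3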
KCNQ1 inh = human KCNQ1 channel inhibition | AID 2642 | B-score at 10 µM | CHO-K1 KCNQ1, FluxOR thallium flux fluorescence; active compounds read high | hit rate 1.3% among 310,000;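 active means compounds whose thallium flux B-score, printed positive for inhibition, exceeds three library SD while starting fluorescence stays within three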;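 further: channel opened by potassium depolarization with thallium stimulus after 20 min compound exposure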
Active calls of the source: *; i = inactive; nt = no result given. This is a sample that favours compounds with a hit; in the whole collection about 3.7% have one here.

SMILES | hERG protect | Kir21 block | KCNQ1 pot | KCNK9 inh | KCNK3 inh | KCNQ1 inh
Cc1ccc(CNC(=O)c2cn(C3CCCCC3)c(=O)c3c2c2ccccc2n3C)o1 | -7.7 | 0.44 | i | i | -9.41* | i
CC(=O)NC(=S)Nc1ccc(NC(=S)NC(=O)c2cccs2)cc1 | -1.8 | 1.55 | i | i | i | i
CCOc1ccc(C2C(C(=O)OC)=C(C)N=C3SCCC(=O)N32)cc1OCC (stereo unspecified) | -5.2 | 0.59 | i | i | -8.82* | i
COCCNC(=O)C(c1ccncc1)N(C(=O)Cn1nnc2ccccc21)c1ccc(OC)cc1 (stereo unspecified) | 5.0* | -0.88 | i | i | i | i
CCOC(=O)Cn1c(=N)n(CCOc2ccc3ccccc3c2)c2ccccc21 | -18.3 | -10.9* | i | i | i | i
CN(C)C(=O)c1cc(C(=O)c2ccc(F)cc2C(F)(F)F)c[nH]1 | -0.8 | 2 | i | i | i | i
Cc1ccccc1CS(=O)(=O)c1nnc([C@H](Cc2ccccc2)NC(=O)OC(C)(C)C)o1 | -15.5 | -3.9 | 12* | i | i | i
CCOc1ccccc1O[C@H](c1ccccc1)[C@H]1CNCCO1 | -7.4 | -4.08 | i | i | i | i
CC(=O)C1=C(C)NC(SCC(=O)Nc2nc3ccccc3s2)=C(C#N)C1c1ccc(Cl)cc1 (stereo unspecified) | -7.8 | -0.01 | i | i | i | 7*
O=[N+]([O-])c1ccc(/C=C/C2=NN(c3ccccc3)C(c3ccco3)C2)o1 (stereo unspecified) | -10.4 | -0.88 | i | i | -9.67* | i
COc1cc2c(=O)n(CCC(=O)NCC3CCCO3)c(=O)n(CC(=O)Nc3ccc(F)cc3)c2cc1OC (stereo unspecified) | -2.8 | 0.51 | i | i | i | i
CCOC(=O)c1ccc(N2C(=O)c3n[nH]c(C)c3C2c2ccccc2)cc1 (stereo unspecified) | -3.5 | 0.66 | i | i | i | i
O=C(CCc1c[nH]c2ccccc12)NC(Cc1ccccc1)C(=O)O (stereo unspecified) | -4.1 | 0.12 | i | i | i | i
N#CCCN1CCN(CCC#N)C1=S | nt | nt | nt | nt | i | nt
CC1(CCc2ccc3c(c2)OCO3)NCCc2c1[nH]c1ccccc21 (stereo unspecified) | -13.6 | -1.95 | i | i | i | i
Cc1ccc(-c2ccc(/C=N/NC(=O)c3ccccc3O)o2)cc1 | -8.4 | 1.27 | 8* | i | nt | i
CC(=O)c1sc(NC(=O)c2cnc(Cl)c(Cl)c2)nc1C | -2.5 | 0.05 | i | i | i | 9*
Cc1ccc(S(=O)(=O)n2c(C)nc3ccccc32)cc1 | -1.1 | -1.37 | i | i | i | i
COc1ccc(-c2csc(N(CC3CCCO3)C(=O)c3ccc(C)cc3)n2)cc1 (stereo unspecified) | -10.8 | -0.95 | i | i | i | i
CSC1=NSC2=NC(=O)/C(=C/c3coc4ccc(O)cc4c3=O)C(=N)N12 | -46.7 | -15.2 | i | i | i | 9*
COc1ccc(C(=O)Nc2cc3c4c(c2)C(C)C(=O)N4CCC3)cc1OC (stereo unspecified) | -8.6 | 0.04 | i | i | i | i
CC(C)C[C@@H](CN)NC(=O)c1nc[nH]c1C(=O)N[C@@H](C)C(=O)CNC[C@H](C)NC(=O)c1nc[nH]c1C(=O)N[C@@H](Cc1ccccc1)C(=O)O | nt | nt | nt | nt | i | nt
COc1ccc(OCC(=O)Nc2ccc(N3CCN(C(=O)c4ccccc4)CC3)c(Cl)c2)cc1 | -11.5 | -0.37 | i | i | i | i
CC(C)(C)c1ccc(C(=O)NC(=S)NNC(=O)c2cccs2)cc1 | -9.0 | 0.83 | 12* | i | i | i
CCOC(=O)CSc1nc(-c2ccccc2)nc2ccccc12 | -9.0 | 0.66 | i | i | i | i
SMILES | hERG protect | Kir21 block | KCNQ1 pot | KCNK9 inh | KCNK3 inh | KCNQ1 inh
Cc1nc2ccccc2nc1N1CCCCC1 | nt | nt | nt | nt | i | nt
CCOc1cc(CNCCO)cc(Br)c1OCc1ccccc1 | -8.4 | -16.2* | i | i | i | i
Cc1oc(-c2ccc(Cl)cc2)nc1CN1CCC(C(=O)NCCCN2CCOCC2)CC1 | -6.5 | -4.57* | i | i | i | i
O=C(c1ccoc1)N1CCC2(CC1)Oc1ccc(Cl)cc1C(=O)C21CC(c2ccc(Cl)cc2)=NO1 (stereo unspecified) | -12.2 | -0.73 | i | i | i | 6*
CC(C)(C)NC(=O)C(=O)NNC(=O)c1ccc(C(C)(C)C)cc1 | 14.9* | -2.35 | 20* | i | i | i
CCOC(=O)c1c(C)oc2c1c(C(c1cccnc1)N1CCCCC1)c(O)c1ccccc12 (stereo unspecified) | -7.4 | -0.78 | i | i | i | 6*
COc1ccc(NC(=O)CN(C)CC(=O)N2CC(=O)Nc3ccccc32)cc1 | nt | nt | nt | nt | i | nt
C=C1C(=O)O[C@H]2C1CC[C@@](C)(O)C13C=CC(C)(C21)C1(C3)C(=O)O[C@@H]2C3C(C)=CCC3[C@](C)(O)C[C@H](OC(C)=O)C21 (stereo partly specified) | 5.9* | 0.87 | i | i | i | i
Cc1ccc2nc3c(c(Nc4ccc(O)cc4)c2c1)CCC3 | -11.1 | 0.46 | i | i | i | i
Cc1ccc(N/C(N)=N/c2nc3c(c(=O)[nH]2)CCCC3)c(C)c1 | 0.9 | -0.18 | i | i | i | i
Cc1cc(O)c(C(C)C)cc1NC(=O)c1ccc(Cl)cc1 | -10.4 | 0.63 | i | i | i | i
O=S(=O)(c1ccc(F)cc1)c1snnc1-c1ccccc1 | -11.8 | -14.8* | i | i | i | i
Oc1c(Br)cc(Br)cc1C=Nc1ccc2[nH]ncc2c1 | 5.4* | -3.47 | 10* | -7.69* | i | i
CCC(=O)NC(=S)Nc1cccc(-c2nc3ncccc3o2)c1 | -6.7 | 0 | i | i | i | i
CCC1(c2ccc(Cl)cc2)NC(=S)N(c2ccc(C)c(C)c2)N1 (stereo unspecified) | 68.3* | -0.47 | 103* | i | i | i
CCOC(=O)c1ccc(N2C(=O)c3n[nH]c(C)c3C2c2ccc(O)cc2)cc1 (stereo unspecified) | -5.8 | 0.42 | i | -7.07* | i | i
CCOc1ccc(NC(=O)C2C3C=CC4(O3)C2C(=O)N(Cc2cccnc2)C4C(=O)NC2CCCCC2)cc1 (stereo unspecified) | -6.1 | -0.75 | i | i | i | i
Cc1occc1C(=O)NNC(=O)c1ccc(S(=O)(=O)N(C)C)cc1 | nt | nt | nt | nt | i | nt
COc1ccccc1C(=O)n1nc(-c2ccccc2)nc1NCc1ccco1 | -14.3 | -1.78 | i | -7.72* | i | i
COc1ccc(NC(=O)N(O)C2(C#N)CCCCC2)cc1 | nt | nt | nt | nt | i | nt
COc1ccc(Cl)cc1NC(=O)NCc1ccc2c(c1)OCO2 | -7.0 | 0.75 | i | i | i | i
CC[n+]1c(/C=C2\C=C(C)CC(C)(C)C2)sc2ccccc21 | -27.6 | -1.86 | i | i | i | 7*
COc1ccc(NC(=O)c2cccc(OC(F)F)c2)cc1Cl | -7.5 | -0.43 | i | i | i | i
COc1ccc(C(=O)Nc2ccc(-c3ccc(NC(=O)c4ccc(OC)cc4)c(OC)c3)cc2OC)cc1 | -10.6 | 0.13 | i | i | i | i
CCOC(=O)c1c(C)[nH]c(C(=O)COC(=O)C2CC2)c1C | nt | nt | nt | nt | i | nt
O=C(NNC(=O)c1cccs1)c1ccc(Cl)nc1 | -10.9 | -0.87 | i | i | i | i

Bioassay records (PubChem)
